Screening data from PubChem.
Kir21 inh: Kir2.1 (mouse) channel inhibition | HEK293-Kir2.1, FluxOR thallium flux fluorescence; stronger effect = lower value | actives 0.85% (n = 310,000) | B-score at 10 µM;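 active = fluorescence ratio B-score at or below minus 3 SD of library scores, with starting-brightness B-score within 2 SD, cut at about -4.2 in these data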;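 also: channel flux triggered by added potassium and thallium sulfate stimulus; B-score of peak minus minimum fluorescence over baseline after thallium stimulus; more negative B-score means stronger Kir2.1 block with less thallium influx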
Target sequence (P35561 whole entry, looked up): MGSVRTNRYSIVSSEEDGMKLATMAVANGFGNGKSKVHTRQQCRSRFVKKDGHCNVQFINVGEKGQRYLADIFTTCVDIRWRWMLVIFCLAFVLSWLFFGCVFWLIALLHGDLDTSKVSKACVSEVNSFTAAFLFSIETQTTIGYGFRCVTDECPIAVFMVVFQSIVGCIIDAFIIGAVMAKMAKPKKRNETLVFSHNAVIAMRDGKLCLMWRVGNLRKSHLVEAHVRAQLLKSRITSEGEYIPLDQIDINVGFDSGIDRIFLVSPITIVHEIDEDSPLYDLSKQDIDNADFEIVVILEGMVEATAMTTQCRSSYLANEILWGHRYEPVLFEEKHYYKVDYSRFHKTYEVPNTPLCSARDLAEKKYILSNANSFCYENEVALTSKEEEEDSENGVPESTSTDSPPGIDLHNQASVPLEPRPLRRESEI
KCNQ1 block: blocks the human KCNQ1 potassium channel; P51787; CHO-K1 KCNQ1, FluxOR thallium flux fluorescence; stronger effect = higher value; B-score at 10 µM; actives 1.3% (n = 310,000); AID 2642;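 active = compounds whose thallium flux B-score, printed positive for inhibition, exceeds three library SD while starting fluorescence stays within three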;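 also: channel opened by potassium depolarization with thallium stimulus after 20 min compound exposure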
KCNK9 inh-1: blocks the human KCNK9 two-pore domain potassium channel; HEK293 KCNK9, FluxOR thallium flux fluorescence; stronger effect = lower value; B-score at 10 µM; actives 1.2% (n = 310,000);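 active = ratio B-score over 3 SD below the library mean, with starting fluorescence within 5 SD of its mean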;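 also: negative B-score means less thallium flux so channel inhibition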
hERG protect: shields human hERG channel from block by proarrhythmic agents | CHO-hERG, FluxOR thallium flux, dofetilide IC70 present | activation (rescue from dofetilide block), less the hit threshold, % at 10 µM | actives 0.51% (n = 310,000);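 active = activation above the mean of controls blocked by dofetilide plus 5 SD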;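 also: thallium influx through hERG after potassium depolarization seen as dye fluorescence rise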
KCNQ1 pot: potentiators or activators of human KCNQ1 potassium channel; P51787; CHO-K1 KCNQ1, thallium flux FluxOR fluorescence; stronger effect = higher value; B-score at 10 µM; actives 0.35% (n = 310,000);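 active = fluorescence ratio B-score, a plate-corrected score, at least three library SD, with initial intensity B-score within 5 SD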
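Assay system: stable KCNQ1 CHO-K1 line; medium: assay buffer, equal DMSO in all wells; timing: 90 min dye loading and 20 min compound exposure, both at room temperature; technique: kinetic FluxOR thallium fluorescence, 10-s 1-Hz baseline, 110-s post-stimulus read; read-out basis: B score of baseline-normalized fluorescence ratio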
KCNK3 block: human KCNK3 channel inhibition, primary screen | O14649 | CHO-KCNK3 thallium flux, FluxOR fluorescence; stronger effect = lower value | B-score at 10 µM | actives 0.84% (n = 340,000) | AID 602410;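 active = B-score under library mean minus 4 SD, starting fluorescence ratio at most library mean plus 5 SD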;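 also: more negative B-score means stronger inhibition of thallium flux through KCNK3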
hERG ctr: counter-screen for Kir2.1 inhibitors: effect on human hERG. inhibition, % at 10 µM. shares compounds with Kir21 inh. hERG-expressing cells, thallium flux. actives 20% (n = 320);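 also: host cells are CHO cells stably expressing hERG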
KCNK9 inh-2: human KCNK9 off-target activity of Kir2.1 blockers; shares compounds with Kir21 inh; KCNK9-expressing cells, ion flux inhibition; inhibition, % at 10 µM; actives 5% (n = 320); AID 2329
Kir21 ephys inh: blocks mouse Kir2.1 current in automated electrophysiology; shares compounds with Kir21 inh; Kir2.1 cells, automated patch-clamp current inhibition; inhibition, % at 25 µM; actives 71% (n = 320); AID 463252
The depositor's hits bear a star; i = inactive; · = no result shown. Most compounds without a hit are left out; they make up all but 3.8% or so of the library. Unless noted, no rule for the calls is given here.

SMILES | Kir21 inh | KCNQ1 block | KCNK9 inh-1 | hERG protect | KCNQ1 pot | KCNK3 block | hERG ctr | KCNK9 inh-2 | Kir21 ephys inh
Cc1ccc(CN(CC(O)COc2cccc3[nH]cc(C)c23)C(C)(C)C)cc1 (configuration not stated) | -1.86 | i | i | -7.0 | i | i | · | · | ·
c1ccc2c(c1)oc1c(N3CCOCC3)ncnc12 | -0.5 | i | i | -7.2 | i | i | · | · | ·
CN(C)c1ccc(C(=O)c2ccc(O)cc2O)cc1 | 4.75 | i | i | -7.3 | i | i | i | i | i
C#CCOC(=O)Nc1ccc(OCC(F)(F)F)nc1 | 0.97 | i | i | -1.8 | i | i | · | · | ·
COc1ccc(N2C(=NC(=O)c3ccccc3)SC3CS(=O)(=O)CC32)cc1 (configuration not stated) | -0.92 | i | i | -5.5 | i | i | · | · | ·
CCOc1ccc(N=C(C)c2ccccc2O)cc1 | 0 | i | i | -0.8 | i | i | · | · | ·
CCN1/C(=C/c2ccc3cc(C)ccc3[n+]2CC)Sc2cc(C)c(C)cc21 | · | · | · | · | · | i | · | · | ·
CCCN(Cc1nc2cc(Cl)ccc2c(=O)[nH]1)C(=O)c1ccc(S(=O)(=O)N2CCCC2)cc1 | · | · | · | · | · | i | · | · | ·
CS(=O)(=O)c1ccc(C(=O)Nc2ccc(N3CCOCC3)cc2)c(Cl)c1 | -0.19 | i | i | -7.9 | i | i | · | · | ·
CCn1c(COc2ccccc2)nnc1SCc1ccc(C#N)cc1 | -6.47* | i | i | -11.2 | i | i | i | i | 25.0%*
O=[N+]([O-])c1cc(C(F)(F)F)ccc1Sc1nccn1Cc1ccccc1 | -8.54* | i | i | -9.7 | i | i | i | i | 7.0%*
CN1CCC(N(C)C(=O)c2cc(=O)c3ccccc3o2)CC1 | -0.06 | i | i | -7.7 | i | i | i | i | i
O=C(NCCNC(=O)Oc1cccc2ccccc12)Oc1cccc2ccccc12 | · | · | · | · | · | i | · | · | ·
C=CCNc1nc(NCc2ccccc2)c(C#N)c2c1CN(C)CC2 | -6.81* | i | i | -14.3 | i | i | 64.0%* | i | 1.6%*
Cc1cc(C)cc(C(=O)N(Cc2ccco2)c2c(N)n(Cc3ccccc3)c(=O)[nH]c2=O)c1 | · | · | · | · | · | i | · | · | ·
c1ccc(COc2ccc(OCCCNC3CCCC3)cc2)cc1 | -8.8* | i | i | -1.5 | i | i | 47.0%* | i | 26.0%*
COC(=O)c1ccccc1Sc1c(/C=N/OC(=O)c2ccccc2)c(C(F)(F)F)nn1C | 0.68 | i | i | -4.8 | i | i | · | · | ·
O=S(=O)(c1ccccc1F)N1CCCc2ccccc21 | -6.13* | i | i | -9.2 | i | i | i | i | 32.5%*
COc1cc(CNCCc2ccc(F)cc2)ccc1OCc1ccc(Cl)nc1 | -8.19* | i | i | -12.6 | i | i | 59.0%* | i | 56.2%*
COc1cc(OC)c(OC)cc1CNc1cc(C)ccc1OC | -5.83* | i | i | -7.0 | i | i | i | i | 28.7%*
COc1ccc(CNCC(O)(c2ccccc2)c2ccccc2)cc1 | -6.15* | i | i | -11.9 | i | i | 46.0%* | i | i
CCOc1cc(S(=O)(=O)NCc2ccc3c(c2)OCO3)c(C)cc1C | -6.58* | i | i | -8.6 | i | i | i | i | 10.5%*
